Data from ChEMBL document CHEMBL1144407, “Synthesis of phosphonated carbocyclic 2'-oxa-3'-aza-nucleosides: novel inhibitors of reverse transcriptase” (J Med Chem, 2005).

What was measured:
MOLT-3 [1] = assay: Cytotoxicity in human Molt-3 cell line after 24 hours; format: functional; details: MOLT-3, 24 h
Outline: (§1)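 Cells held in optimal culture conditions were exposed to test agent at 16 to 1000 µM, or control medium, for the stated time. Viability was scored by trypan blue exclusion. CC50 is the concentration giving 50% toxicity, from three or more experiments (some values are the mean of two).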

MOLT-3 [2] = assay: Cytotoxicity in human Molt-3 cell line after 48 hours; format: functional; details: MOLT-3, 48 h; outline: as §1
U-937 [3] = assay: Induction of apoptosis by the compound in human U937 cell line after 24 hours; format: functional, cell-based; details: U-937, 24 h
Outline: (§2)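 Cultures were exposed under optimal conditions to 16–1000 µM compound, or control medium, for the stated time. Cells were stained with acridine orange, and over 600 cells were counted by fluorescence microscopy. AC50 is the concentration giving 50% apoptosis, from three or more experiments (some are the mean of two).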

MOLT-3 [4] = assay: Cytotoxicity in human Molt-3 cell line after 72 hours; format: functional; details: MOLT-3, 72 h; outline: as §1
HL-60 [5] = assay: Induction of apoptosis by the compound in human HL-60 cell line after 48 hours; format: functional, cell-based; details: HL-60, 48 h; outline: as §2
HL-60 [6] = assay: Induction of apoptosis by the compound in human HL-60 cell line after 72 hours; format: functional, cell-based; details: HL-60, 72 h; outline: as §2
MOLT-3 [7] = assay: Induction of apoptosis by the compound in human Molt-3 cell line after 24 hours; format: functional, cell-based; details: MOLT-3, 24 h; outline: as §2
MOLT-3 [8] = assay: Induction of apoptosis by the compound in human Molt-3 cell line after 48 hours; format: functional, cell-based; details: MOLT-3, 48 h; outline: as §2
MOLT-3 [9] = assay: Induction of apoptosis by the compound in human Molt-3 cell line after 72 hours; format: functional, cell-based; details: MOLT-3, 72 h; outline: as §2
U-937 [10] = assay: Induction of apoptosis by the compound in human U937 cell line after 48 hours; format: functional, cell-based; details: U-937, 48 h; outline: as §2
U-937 [11] = assay: Induction of apoptosis by the compound in human U937 cell line after 72 hours; format: functional, cell-based; details: U-937, 72 h; outline: as §2
HL-60 [12] = assay: Induction of apoptosis by the compound in human HL-60 cell line after 24 hours; format: functional, cell-based; details: HL-60, 24 h; outline: as §2
U-937 [13] = assay: Cytotoxicity in human U937 cell line after 24 hours; format: functional; details: U-937, 24 h; outline: as §1
U-937 [14] = assay: Cytotoxicity in human U937 cell line after 48 hours; format: functional; details: U-937, 48 h; outline: as §1
U-937 [15] = assay: Cytotoxicity in human U937 cell line after 72 hours; format: functional; details: U-937, 72 h; outline: as §1
HL-60 [16] = assay: Cytotoxicity in human HL-60 cell line after 24 hours; format: functional; details: HL-60, 24 h; outline: as §1
HL-60 [17] = assay: Cytotoxicity in human HL-60 cell line after 48 hours; format: functional; details: HL-60, 48 h; outline: as §1
HL-60 [18] = assay: Cytotoxicity in human HL-60 cell line after 72 hours; format: functional; details: HL-60, 72 h; outline: as §1

| SMILES | CC50 (MOLT-3 [1]) | CC50 (MOLT-3 [2]) | AC50 (U-937 [3]) | CC50 (MOLT-3 [4]) | AC50 (HL-60 [5]) | AC50 (HL-60 [6]) | AC50 (MOLT-3 [7]) | AC50 (MOLT-3 [8]) | AC50 (MOLT-3 [9]) | AC50 (U-937 [10]) | AC50 (U-937 [11]) | AC50 (HL-60 [12]) | CC50 (U-937 [13]) | CC50 (U-937 [14]) | CC50 (U-937 [15]) | CC50 (HL-60 [16]) | CC50 (HL-60 [17]) | CC50 (HL-60 [18]) |
| --- | --- | --- | --- | --- | --- | --- | --- | --- | --- | --- | --- | --- | --- | --- | --- | --- | --- | --- |
| CCOP(=O)(CC1CC(n2ccc(N)nc2=O)ON1C)OCC (configuration not stated) | > 1000 µM | > 1000 µM | > 1000 µM | > 1000 µM | > 1000 µM | > 1000 µM | > 1000 µM | > 1000 µM | > 1000 µM | > 1000 µM | > 1000 µM | > 1000 µM | > 1000 µM | > 1000 µM | > 1000 µM | > 1000 µM | > 1000 µM | > 1000 µM |
| CCOP(=O)(CC1CC(n2cc(F)c(=O)[nH]c2=O)ON1C)OCC (configuration not stated) | 247 µM | 197 µM |  | 141 µM | 151 µM |  | 457 µM | 277 µM | 170 µM |  |  | 250 µM |  |  |  | > 1000 µM | 457 µM | 408 µM |
| CCOP(=O)(CC1CC(n2cc(C)c(=O)[nH]c2=O)ON1C)OCC (configuration not stated) | > 1000 µM | > 1000 µM | > 1000 µM | > 1000 µM | > 1000 µM | > 1000 µM | > 1000 µM | > 1000 µM | > 1000 µM | > 1000 µM | > 1000 µM | > 1000 µM | > 1000 µM | > 1000 µM | > 1000 µM | > 1000 µM | > 1000 µM | > 1000 µM |
